The text below walks through data of ChEMBL document CHEMBL1124227, “Effects of sulfur-containing analogues of stearic acid on growth and fatty acid biosynthesis in the protozoan Crithidia fasciculata” (J Med Chem, 1988).

Each structure is given as a SMILES string. pIC50: −log10 of the molar value.

What all share (assay type): functional, organism-based
Assay [1] deals with Crithidia fasciculata. Briefly: Inhibition of dihydrosterculate synthesis in Crithidia fasciculata. The note with it: read-out: I50. Put shortly:
(§1)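 C. fasciculata (about 1 × 10⁷ organisms) was inoculated into 50 mL growth medium containing the analogue, using duplicate flasks at 3–6 concentrations plus duplicate untreated controls. Cultures were shaken at 25 °C until controls reached 6 × 10⁷ to 9 × 10⁷ organisms/mL. Harvested cells gave free fatty acids, which were converted to methyl esters. Dihydrosterculate was measured as % of total fatty acids by capillary GC-FID on BP1 and Supelcowax 10 columns.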

For assay [2], the system named is Crithidia fasciculata. The assay is described as follows: The compound was tested for 50% growth inhibition against Crithidia fasciculata. The note with it: read-out: I50. In short, it runs like this: (§2)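 Cultures were set up in 50 mL growth medium with the analogue added and inoculated with about 1 × 10⁷ C. fasciculata. Duplicate flasks were run at each of 3–6 concentrations, with duplicate controls. Flasks were shaken at 25 °C, and growth was followed as absorbance change at 535 nm against uninoculated medium (1.0 = 7 × 10⁷ organisms/mL). Runs ended when controls reached 6 × 10⁷ to 9 × 10⁷ organisms/mL.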

For assay [3], the system named is Crithidia fasciculata. The assay is described as follows: Inhibition of dihydrosterculate synthesis in Crithidia fasciculata; No inhibition. Put shortly: as §1
In assay [4] the test system is Crithidia fasciculata. Briefly: The compound was tested for 50% growth inhibition against Crithidia fasciculata; No inhibition. In short, it runs like this:
as §2

For the compound `CCCCCCCCCSCCCCCCCC(=O)NCC(O)CO` (centres undefined), the figures for the pIC50 in assay [1] and in assay [2] were 5.10 and below 4.00, respectively. With `CCCCCCCCSCCCCCCCCC(=O)NCC(O)CO` (centres undefined), the pIC50 in assay [1] was 4.92; in assay [2], 4.77. In the case of `CCCCCCCCCCCCCCCCCC(=O)NCC(O)CO` (centres undefined), the I50 entry in assay [3] and in assay [4] was “Not Active” each time. Turning to `CCCCCCCCC[S+]([O-])CCCCCCCC(=O)O` (centres undefined), the I50 result in assay [3] is listed as “Not Active”. Moreover, the pIC50 in assay [2] was below 4.00.

On to `CCCCCCCCCCSCCCCCCC(=O)O`, for which the figures for the pIC50 in assay [1] and in assay [2] were 6.40 and 6.10, respectively.

As to `CCCCCCCCCSCCCCCCCC(=O)O`, the pIC50 is 6.05 in assay [1] and below 4.00 in assay [2]. With `CCCCCCCCSCCCCCCCCC(=O)O`, the pIC50 is 5.40 in assay [1] and 5.00 in assay [2]. With `CCCCCCCC[S+]([O-])CCCCCCCCC(=O)O` (centres undefined), the I50 result in assay [3] is on record as “Not Active”. Also, the pIC50 in assay [2] is below 4.00. As for `CCCCCCCSCCCCCCCCCC(=O)O`, the pIC50 in assay [1] and in assay [2] was 5.52 each time. Regarding `CCCCCCCCCCCCCCCCCC(=O)O` [STEARIC ACID], the I50 entry in assay [3] is reported as “Not Active”.
